Experimental data as given in ChEMBL document CHEMBL1157137, “Design, synthesis and biological evaluation of piperazine analogues as CB1 cannabinoid receptor ligands” (Bioorg Med Chem, 2008).

Assays:
[1] = molecular target: Cannabinoid receptor 1 (Rattus norvegicus, UniProt P20272); test: Displacement of [3H]CP-55940 from CB1 receptor in Sprague-Dawley rat cerebella membrane
Method in brief: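 Male Sprague–Dawley rat (200–300 g) cerebellar membranes incubated with 3 nM [3H]CP55,940 and varied ligand concentrations in TME buffer with 0.5% fatty-acid-free BSA, 1 h at 30 °C. Filtered over PEI-soaked GF/B filters, washed five times with ice-cold buffer containing 0.1% BSA, then counted by liquid scintillation. IC50 from single determinations.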

[2] = molecular target: Cannabinoid receptor 2 (Homo sapiens, UniProt P34972); test: Displacement of [3H]WIN-55212-2 from human CB2 receptor expressed in CHOK1 cells; format: cell-based, CHO-K1
Chain of Cannabinoid receptor 2 (P34972 whole entry): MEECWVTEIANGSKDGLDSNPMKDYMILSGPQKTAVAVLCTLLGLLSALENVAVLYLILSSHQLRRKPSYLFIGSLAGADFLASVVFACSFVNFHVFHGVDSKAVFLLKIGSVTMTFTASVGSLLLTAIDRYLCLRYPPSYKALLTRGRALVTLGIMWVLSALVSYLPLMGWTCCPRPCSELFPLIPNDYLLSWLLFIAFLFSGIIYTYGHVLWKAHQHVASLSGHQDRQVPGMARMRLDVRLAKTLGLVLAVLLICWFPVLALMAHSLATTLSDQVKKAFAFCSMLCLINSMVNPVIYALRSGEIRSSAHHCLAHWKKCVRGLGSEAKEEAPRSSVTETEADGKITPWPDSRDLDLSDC
Method in brief: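 Membranes were from CHO K-1 cells transfected with human CB2. They were incubated with 3 nM [3H]WIN55,212-2 and varied ligand concentrations in TME/0.5% fatty-acid-free BSA, 1 h at 30 °C. Bound ligand was separated on 0.1% PEI-soaked GF/B filters, washed five times with ice-cold 0.1% BSA buffer, and counted by scintillation. IC50 from single determinations.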

[3] = molecular target: Cannabinoid receptor 1 (Homo sapiens, UniProt P21554); test: Antagonist activity at human CB1 receptor expressed in CHOK1 cells by luciferase assay; format: functional, cell-based, CHO-K1
Chain of Cannabinoid receptor 1 (Homo sapiens, UniProt P21554) (P21554 whole entry): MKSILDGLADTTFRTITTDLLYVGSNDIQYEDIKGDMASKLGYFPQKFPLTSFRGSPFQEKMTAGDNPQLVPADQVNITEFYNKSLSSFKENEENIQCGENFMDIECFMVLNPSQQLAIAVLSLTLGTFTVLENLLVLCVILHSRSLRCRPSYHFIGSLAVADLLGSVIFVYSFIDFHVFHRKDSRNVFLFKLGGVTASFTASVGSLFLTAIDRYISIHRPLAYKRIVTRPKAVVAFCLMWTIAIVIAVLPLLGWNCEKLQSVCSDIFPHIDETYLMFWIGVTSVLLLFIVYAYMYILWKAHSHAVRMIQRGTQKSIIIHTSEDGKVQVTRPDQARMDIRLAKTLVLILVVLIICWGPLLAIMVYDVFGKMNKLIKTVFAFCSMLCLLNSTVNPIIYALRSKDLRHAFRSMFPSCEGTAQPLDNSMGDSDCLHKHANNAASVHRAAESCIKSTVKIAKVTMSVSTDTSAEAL

Chain of Cannabinoid receptor 1 (Rattus norvegicus, UniProt P20272) (P20272 whole entry): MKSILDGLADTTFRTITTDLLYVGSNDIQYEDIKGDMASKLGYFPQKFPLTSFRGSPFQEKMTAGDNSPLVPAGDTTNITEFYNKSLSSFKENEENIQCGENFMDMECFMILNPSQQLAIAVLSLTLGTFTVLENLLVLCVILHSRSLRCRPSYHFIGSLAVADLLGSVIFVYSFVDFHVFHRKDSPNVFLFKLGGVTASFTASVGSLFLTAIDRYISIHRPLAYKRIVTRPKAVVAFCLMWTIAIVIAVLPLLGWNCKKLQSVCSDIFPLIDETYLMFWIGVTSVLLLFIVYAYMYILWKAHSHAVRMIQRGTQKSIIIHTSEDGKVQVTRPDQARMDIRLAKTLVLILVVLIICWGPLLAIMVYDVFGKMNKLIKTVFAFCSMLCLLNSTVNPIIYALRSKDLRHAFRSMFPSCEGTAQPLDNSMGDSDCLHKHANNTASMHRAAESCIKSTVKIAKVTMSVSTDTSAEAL

SMILES | IC50 [1] [µM] | IC50 [2] [µM] | IC50 [3] [µM]
O=C(NCC1CCCCC1)N1CCN(C(c2ccc(Br)cc2)c2ccccc2Cl)CC1 (stereo not drawn) | 0.127 | > 10 | 0.146
Cc1ccccc1C(c1ccc(Cl)cc1)N1CCN(C(=O)NC2CCCCC2)CC1 (stereo not drawn) | 0.248 | > 10 | 0.195
CC(C)(C)NC(=O)N1CCN(C(c2ccc(Cl)cc2)c2ccccc2Cl)CC1 (stereo not drawn) | 0.122 | 4.82 | 0.443
O=C(NC1CCCCC1)N1CCN(C(c2ccc(Cl)cc2)c2ccc(Cl)cc2)CC1 | 0.914 | – | –
O=C(C1CCCCC1)N1CCN(C(c2ccc(Cl)cc2)c2ccc(Cl)cc2)CC1 | 1.39 | – | –
O=C(NC1CCCCCC1)C(=O)N1CCN(C(c2ccc(Cl)cc2)c2ccccc2Cl)CC1 (stereo not drawn) | 0.229 | – | –
O=C(NC1CCCCCC1)N1CCN(C(c2ccc(Br)cc2)c2ccccc2Cl)CC1 (stereo not drawn) | 0.0823 | > 10 | 0.0494
O=C(NC1CCCCC1)C(=O)N1CCN(C(c2ccc(Cl)cc2)c2ccccc2Cl)CC1 (stereo not drawn) | 0.226 | – | –
O=C(NC1CCCCCC1)N1CCN(C(c2ccc(Cl)cc2)c2ccccc2Cl)CC1 (stereo not drawn) | 0.0665 | > 10 | 0.226
O=C(NC1CCCCC1)N1CCN(C(c2ccc(Cl)cc2)c2ccc(Cl)cc2Cl)CC1 (stereo not drawn) | 0.104 | > 10 | 0.367
Cc1ccccc1C(c1ccc(Cl)cc1)N1CCN(C(=O)NC(C)(C)C)CC1 (stereo not drawn) | 0.68 | > 10 | 0.334
CCCCCC(=O)N1CCN(C(c2ccc(Cl)cc2)c2ccc(Cl)cc2)CC1 | 1.15 | – | –
O=C(NCC1CCCCC1)N1CCN(C(c2ccc(Cl)cc2)c2ccccc2Cl)CC1 (stereo not drawn) | 0.189 | > 10 | 0.273
Cc1ccccc1C(c1ccc(Cl)cc1)N1CCN(C(=O)NCC2CCCCC2)CC1 (stereo not drawn) | 0.291 | > 10 | 0.34
O=C(NC1CCCCCC1)N1CCN(C(c2ccc(Cl)cc2)c2ccc(Cl)cc2Cl)CC1 (stereo not drawn) | 0.0892 | > 10 | 0.729
O=C(NC1CCCCC1)N1CCN(C(c2ccc(Cl)cc2)c2ccccc2C(F)(F)F)CC1 (stereo not drawn) | 0.163 | > 10 | 0.186

SMILES | IC50 [1] [µM] | IC50 [2] [µM] | IC50 [3] [µM]
O=C(NC1CCCCCC1)N1CCN(C(c2ccc(Cl)cc2)c2ccccc2C(F)(F)F)CC1 (stereo not drawn) | 0.141 | > 10 | 0.204
CCCCCC(=O)N1CCN(C(c2ccc(Cl)cc2)c2ccc(Cl)cc2Cl)CC1 (stereo not drawn) | 0.257 | – | –
O=C(NCC1CCCCC1)N1CCN(C(c2ccc(Cl)cc2)c2ccc(Cl)cc2Cl)CC1 (stereo not drawn) | 0.262 | > 10 | 1.04
O=C(NCC1CCCCC1)N1CCN(C(c2ccc(Cl)cc2)c2ccccc2C(F)(F)F)CC1 (stereo not drawn) | 0.526 | > 10 | 0.798
O=C(NC1CCCCC1)N1CCN(C(c2ccc(Cl)cc2)c2cccc(Cl)c2Cl)CC1 (stereo not drawn) | 0.186 | > 10 | 0.441
Cc1ccccc1C(c1ccc(Cl)cc1)N1CCN(C(=O)NC2CCCCCC2)CC1 (stereo not drawn) | 0.151 | > 10 | 0.163
CC(C)(C)NC(=O)N1CCN(C(c2ccc(Cl)cc2)c2ccccc2C(F)(F)F)CC1 (stereo not drawn) | 2.05 | – | –
O=C(NC1CCCCC1)N1CCN(C(c2ccc(Cl)cc2)c2ccccc2Cl)CC1 (stereo not drawn) | 0.0728 | > 10 | 0.128
O=C(NC1CCCCCC1)N1CCN(C(c2ccc(Cl)cc2)c2cccc(Cl)c2Cl)CC1 (stereo not drawn) | 0.158 | > 10 | 0.424
O=C(NC1CCCCC1)N1CCN(C(c2ccc(Br)cc2)c2ccccc2Cl)CC1 (stereo not drawn) | 0.103 | > 10 | 0.0628
CC(C)(C)NC(=O)N1CCN(C(c2ccc(Br)cc2)c2ccccc2Cl)CC1 (stereo not drawn) | 0.237 | 4.95 | 0.286
CC(C)(C)NC(=O)N1CCN(C(c2ccc(Cl)cc2)c2ccc(Cl)cc2Cl)CC1 (stereo not drawn) | 2 | – | –
CC(C)(C)NC(=O)N1CCN(C(c2ccc(Cl)cc2)c2cccc(Cl)c2Cl)CC1 (stereo not drawn) | 0.783 | > 10 | 0.316
O=C(C1CCC1)N1CCN(C(c2ccc(Cl)cc2)c2ccc(Cl)cc2)CC1 | 1.07 | – | –
O=C(NCC1CCCCC1)N1CCN(C(c2ccc(Cl)cc2)c2cccc(Cl)c2Cl)CC1 (stereo not drawn) | 2 | – | –
